Most compounds without a hit are left out; they make up all but 4.3% or so of the library.
Hep lipid drop – inhibitors of hepatocyte lipid droplet formation, primary screen, imaging, high-throughput imaging, BODIPY stain. inhibition, % at 6.5 µM. actives 0.4% (n = 240,000). AML12 mouse hepatocytes, oleate lipid droplets;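 active = lipid droplet intensity inhibited by at least 50%, with more than 500 cells counted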
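Material: mouse AML12 hepatocyte cell line, fixed after treatment; Timing: compound with oleate, overnight; Technique: high-content imaging of BODIPY-stained droplets and DAPI nuclei; Probe or stimulus: oleate, 100 µM final; Dosing: compound at 6.5 µM only.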
SR-BI HDL uptake – inhibitors of SR-BI mediated HDL lipid uptake, primary screen, ldlA[mSR-BI] cells, fluorescence, single point; Scavenger receptor class B member 1 (Mus musculus), Q61009; ldlA[mSR-BI] CHO cells, DiI-HDL uptake fluorescence, 3 h; inhibition, % at 12.5 µM; actives 0.96% (n = 320,000); AID 488896, 2010;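 active = mean replicate inhibition of at least 70% and a set share of replicates each scoring 70 or more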;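 note: 0% = median of neutral control wells and 100% = median of positive control wells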
Target sequence (Q61009 whole entry, looked up): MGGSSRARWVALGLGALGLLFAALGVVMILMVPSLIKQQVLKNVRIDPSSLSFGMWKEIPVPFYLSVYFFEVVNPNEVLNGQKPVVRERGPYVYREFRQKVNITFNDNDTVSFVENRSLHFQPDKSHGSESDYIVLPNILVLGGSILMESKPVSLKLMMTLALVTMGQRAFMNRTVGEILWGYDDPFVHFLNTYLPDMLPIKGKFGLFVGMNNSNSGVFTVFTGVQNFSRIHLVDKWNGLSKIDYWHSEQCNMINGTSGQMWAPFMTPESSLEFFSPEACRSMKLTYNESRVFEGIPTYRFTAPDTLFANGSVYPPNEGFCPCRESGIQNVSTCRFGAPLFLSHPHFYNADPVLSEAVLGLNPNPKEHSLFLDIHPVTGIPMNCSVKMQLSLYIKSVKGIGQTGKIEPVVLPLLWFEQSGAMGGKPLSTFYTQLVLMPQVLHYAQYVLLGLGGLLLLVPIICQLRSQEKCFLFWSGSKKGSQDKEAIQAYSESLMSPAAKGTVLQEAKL
CR mimetic SO – reduction of superoxide in aged yeast, primary screen, HTS; S. cerevisiae aged cells, superoxide DHE fluorescence; active compounds read low; AID 2690, 2010; superoxide response (% of plate mean), % at 10 µM; actives 0.18% (n = 330,000);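 active = superoxide response under a set limit, about three screen SD below normal, cut at about 65% in these data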;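 note: yeast aged for seven days with compound at 30 °C before DHE staining; 100% = average MFI of all compound-treated wells on the plate with controls excluded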
SR-BI uptake up – activators of SR-BI mediated DiI-HDL uptake, primary screen, ldlA[mSR-BI] CHO cells, DiI fluorescence | 3 h; 100 = double the neutral-control signal | activation, % at 12.5 µM | actives 0.096% (n = 320,000) | AID 504775, 2011;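 active = mean replicate activation of at least 60% and every replicate at or above 60%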;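 note: 0% = median plate neutral-control signal and 100% = twice that signal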
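Assay system: LDL receptor-deficient CHO ldlA cells overexpressing murine SR-BI / Medium: BSA-supplemented, HEPES-buffered Ham's F12, pH 7.4 / Probe or stimulus: DiI-labelled HDL at 10 µg/mL final / Timing: compound with DiI-HDL co-incubation, 3 h at 37 °C / Technique: bottom-read cell fluorescence after medium removal, ex 550/em 595 nm / Measure: HDL uptake via cellular fluorescence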
AHR activator – AHR activators, primary screen, cell-based, luminescence, luciferase reporter, human. Aryl hydrocarbon receptor (Homo sapiens), P35869. actives 2.5% (n = 320,000). activation, % at 5 µM. AHR-responsive luciferase reporter cells; in the data active = activation above about 47%;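 note: 0% = vehicle wells and 100% = reference agonist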
SMARCA2 activ – SMARCA2 (BRM) function activators, primary screen, cell-based, luminescence, high throughput. MG213 cells, MMTV-luciferase reporter, dexamethasone, overnight. activation, % at 9.1 µM. actives 1% (n = 370,000); in the data active = activation above about 7.8%;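 note: 0% = vehicle wells and 100% = reference activator wells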
* hit, by the source's call.

`CCCCCN1CCCCC(NC(=O)Cc2ccccc2)C1=O` (configuration not stated) gave SMARCA2 activ -0.7.
For Cc1ccc(/C=N/NC(=O)c2cccs2)o1 the results were Hep lipid drop -4.8, SR-BI HDL uptake 15.2, CR mimetic SO 101.1, SR-BI uptake up -15.2, AHR activator 77.8* and SMARCA2 activ 3.0.
O=C(COC(=O)Cc1c(Cl)cccc1Cl)Nc1ccc(OC(F)(F)F)cc1 was read as Hep lipid drop 9.6, CR mimetic SO 120.3, AHR activator 67.4* and SMARCA2 activ 0.0.
`COc1ccc(S[C@]2(C(=O)N3CCCC3)CC(=O)N[C@@H]2c2ccc(OC)cc2)cc1` gave SMARCA2 activ -1.1.
CCSc1ncc(/C=N/Nc2ccc(Cl)cc2)n1C was read as SR-BI HDL uptake 42.1, CR mimetic SO 107.6, SR-BI uptake up -42.1, AHR activator 103.4* and SMARCA2 activ 5.8.
Screening COc1ccccc1NC(=O)Nc1nc(CC(=O)N2CCN(c3ccccc3F)CC2)cs1 returned SR-BI HDL uptake 80.3*, CR mimetic SO 87.7, SR-BI uptake up -80.3, AHR activator 10.9 and SMARCA2 activ -0.2.
For COc1cc(OC)cc(-c2c(-c3cccs3)c3cc(-c4ccn[nH]4)ccc3n2C)c1 the results were SR-BI HDL uptake 57.0, CR mimetic SO 79.8, SR-BI uptake up -57.0, AHR activator 63.9* and SMARCA2 activ 1.5.
`C/C(=N\NC(=O)c1ccncc1)c1cccc(NC(=O)c2ccc(C(C)(C)C)cc2)c1` gave Hep lipid drop -12.8, SR-BI HDL uptake 77.6*, CR mimetic SO 80.8, SR-BI uptake up -77.6, AHR activator 1.0 and SMARCA2 activ -0.4.
For OCCCN1CCC2(CCC(c3ccccc3)CC2)C1 (configuration not stated) the results were SMARCA2 activ -2.1.
For O=C(CSc1nnc(-c2ccccc2)n1-c1ccc(Cl)cc1)c1ccc(Cl)cc1 the results were SMARCA2 activ -4.9.
COc1ccc(C(=O)Nc2cc(C(F)(F)F)ccc2Cl)cc1OC was read as SR-BI HDL uptake 19.4, CR mimetic SO 90.9, SR-BI uptake up -19.4, AHR activator 22.9 and SMARCA2 activ -2.7.
`CC(C)C[C@@H]1NC(=O)[C@H]2C[C@@]3(C)c4ccccc4N[C@H]3N2C1=O` gave SMARCA2 activ -6.0.
O=C(NCc1ccc(F)cc1)c1ccccc1OCc1ccccc1 was read as Hep lipid drop -0.9, SR-BI HDL uptake -3.0, CR mimetic SO 101.1, SR-BI uptake up 3.0, AHR activator 1.5 and SMARCA2 activ -2.3.
COc1ccc(/C=C/C(=O)NC(=S)NCC2CCCO2)cc1 (configuration not stated) was read as Hep lipid drop 10.2, SR-BI HDL uptake 7.1, CR mimetic SO 84.0, SR-BI uptake up -7.1, AHR activator 23.7 and SMARCA2 activ -4.7.
For COc1ccc(-c2cc(C(F)(F)F)nc(SCC(=O)NCc3ccco3)n2)cc1OC the results were Hep lipid drop -14.1, SR-BI HDL uptake 80.9*, CR mimetic SO 97.9, SR-BI uptake up -80.9, AHR activator 5.9 and SMARCA2 activ -0.3.
Cc1c(Cl)cccc1NC(=O)c1ccco1 was read as Hep lipid drop -1.5, SR-BI HDL uptake -13.8, CR mimetic SO 101.4, SR-BI uptake up 13.8, AHR activator -1.5 and SMARCA2 activ 7.5.
COc1cc2c(cc1OC)/C(=C/C(=O)c1cccc([N+](=O)[O-])c1)NCC2 was read as Hep lipid drop -24.7, SR-BI HDL uptake 69.1, CR mimetic SO 100.1, SR-BI uptake up -69.1, AHR activator 79.0* and SMARCA2 activ 3.5.
Screening Cc1ccc(OCC(=O)N2CCc3ccccc3C2)cc1 returned Hep lipid drop 6.0, SR-BI HDL uptake -18.0, CR mimetic SO 107.3, SR-BI uptake up 18.0, AHR activator 3.7 and SMARCA2 activ 0.1.
Cn1c(=O)c(C(=O)Nc2ncccc2O)c(O)c2ccccc21 was read as SR-BI HDL uptake -13.2, CR mimetic SO 92.1, SR-BI uptake up 13.2, AHR activator 76.5* and SMARCA2 activ 2.3.
For COC(=O)[C@]12C[C@H](CC(=O)N3CCCCC3)C(=O)N(CCC3=CCCCC3)C1=C[C@H](C1CCCC1)O[C@@H]2C the results were SMARCA2 activ -6.2.
`Cc1cc(-n2c(C)cc(C(=O)COc3ccc(Cl)cc3C(N)=O)c2C)no1` gave SR-BI HDL uptake 18.8, CR mimetic SO 92.1, SR-BI uptake up -18.8, AHR activator 47.3* and SMARCA2 activ -3.6.
For COc1ccc(CN2C[C@H](COCc3ccccc3)Oc3cccc(Oc4ccc(C(C)C)cc4)c3S2(=O)=O)cc1 the results were SMARCA2 activ 2.9.
Screening Clc1ccc(Nc2nnc(-c3ccc4c(c3)OCO4)o2)cc1 returned SMARCA2 activ 1.2.
COc1ccc(Cl)cc1NC(=O)NCc1cccnc1 was read as Hep lipid drop -25.9, SR-BI HDL uptake 8.5, CR mimetic SO 103.0, SR-BI uptake up -8.5, AHR activator 25.1 and SMARCA2 activ -1.0.
For CC1=CC(=O)C=C(C)C1=NOS(=O)(=O)c1ccccc1 the results were Hep lipid drop -108.1, SR-BI HDL uptake 111.6*, SR-BI uptake up -111.6 and SMARCA2 activ 3.4.
For O=C(c1ccco1)n1c(=S)nc2ccccn21 the results were SR-BI HDL uptake -13.9, CR mimetic SO 102.9, SR-BI uptake up 13.9, AHR activator 12.5 and SMARCA2 activ 7.9*.
For Cn1c(Cn2c(=O)sc3ccccc32)nnc1SCC(=O)Nc1ccc2c(c1)OCO2 the results were SR-BI HDL uptake 0.0, CR mimetic SO 94.2, SR-BI uptake up 0.0, AHR activator 59.1* and SMARCA2 activ -1.5.
`O=C(O)COc1ccccc1/C=N/NC(=O)COc1ccc(-c2ccccc2)cc1` gave Hep lipid drop -2.8, SR-BI HDL uptake -21.9, CR mimetic SO 116.3, SR-BI uptake up 21.9, AHR activator 68.3* and SMARCA2 activ 0.6.
`Cc1nn(-c2ccc(Cl)cc2)c(N)c1C(O)(CSc1nccn1C)C(F)(F)F` (configuration not stated) gave SR-BI HDL uptake 18.7, CR mimetic SO 92.6, SR-BI uptake up -18.7, AHR activator 48.0* and SMARCA2 activ -0.2.
